Assay results published in ChEMBL document CHEMBL1649190, “Identification and characterization of mefloquine efficacy against JC virus in vitro” (Antimicrob Agents Chemother, 2009).
Where a name gives a salt, the structure may show the parent alone.

What was measured:
JC polyomavirus [1] = assay: microbe, parasite or virus in culture; assay type: functional, cell-based; settings: M1/SVEdelta, SVG-A, 72 h
in vitro [2] = settings: human
in vitro [3] = settings: human; remark: listed apart in the source
Plasma = assay: Drug concentration in human plasma; assay type: ADME, cell-free; settings: read-out: Drug uptake
JC polyomavirus [4] = assay: Antiviral activity against JC polyomavirus Mad1 infected in human PHFG cells assessed as inhibition of viral replication after 7 to 10 days
JC polyomavirus [5] = assay: Antiviral activity against JC polyomavirus M1/SVEdelta infected in human SVG-A cells assessed as inhibition of viral replication after 3 days; settings: 72 h
JC polyomavirus [6] = assay: Antiviral activity against JC polyomavirus Mad4 infected in human SVG-A cells assessed as inhibition of viral replication after 3 days; assay type: functional, cell-based; settings: 72 h
How it was run: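 SVG-A cells (2,000/well) in MEM with 2% heat-inactivated FBS and 4 mM L-glutamine were exposed to JCV(Mad4) plus compound over a concentration range for 60 min at 37°C. Drug-containing medium was then added. Cells were fixed, then stained for VP1 (PAb597) and DAPI and imaged. Infection rate was % VP1+/DAPI+ cells; inhibition was scaled to infected and uninfected controls. EC50 came from a sigmoid fit, n = 5.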

[7] = Lipophilicity, log P of the compound; assay type: physicochemical; settings: octanol/water
[8] = SVG-A cells infected with JC polyomavirus M1/SVEdelta

SMILES	EC50 (JC polyomavirus [1])	CC50 (in vitro [2]; SVG-A cells)	selectivity ratio (in vitro [3]; [8])	concentration (Plasma)	also measured
O[C@H](c1cc(C(F)(F)F)nc2c(C(F)(F)F)cccc12)[C@@H]1CCCCN1 (racemic) [(R,S)-MEFLOQUINE]	2.7 µM	–	–	–	–
O[C@@H](c1cc(C(F)(F)F)nc2c(C(F)(F)F)cccc12)[C@H]1CCCCN1 [(S,R)-MEFLOQUINE]	4.5 µM	–	–	–	–
CC(C)c1ccc2c(c1)CC[C@H]1[C@](C)(C(N)=O)CCC[C@]21C [DEHYDROABIETAMIDE]	–	> 40 µM	> 2	–	–
O=C(O)Cc1ccccc1Nc1c(Cl)cccc1Cl [DICLOFENAC SODIUM]	8.3 µM	30.5 µM	> 2	8 µM	–
COc1cc(C)c(C(=O)Oc2cc(C)c(C(=O)O)c(O)c2C)c(OC)c1C [DIFFRACTAIC ACID]	14.4 µM	> 40 µM	> 2	–	–
COc1ccc([C@@H]2Sc3ccccc3N(CCN(C)C)C(=O)[C@@H]2OC(C)=O)cc1 [DILTIAZEM HYDROCHLORIDE]	8.5 µM	> 40 µM	–	0.5 µM	–
O=C(O)c1ccccc1Nc1cccc(C(F)(F)F)c1 [FLUFENAMIC ACID]	11 µM	–	> 3	–	–
Cc1c(Nc2ncccc2C(=O)O)cccc1C(F)(F)F [FLUNIXIN MEGLUMINE]	14.5 µM	> 40 µM	> 2	–	–
CC(=O)O[C@H]1C[C@@]2(C)[C@@H](C[C@@H](O)[C@H]3[C@@]4(C)CC[C@@H](O)[C@@H](C)[C@@H]4CC[C@@]32C)/C1=C(\CCC=C(C)C)C(=O)O [FUSIDIC ACID]	8.6 µM	> 40 µM	> 2	19 µM	–
Cc1nccc2c1[nH]c1ccccc12 [HARMAN]	14.4 µM	> 40 µM	> 2	–	–
CC1=C(/C=C/C(C)=C/C=C/C(C)=C\C(=O)O)C(C)(C)CCC1 [ISOTRETINOIN]	4.4 µM	> 40 µM	–	24 µM	selectivity ratio (in vitro [3]; svg-a): > 2
Cc1cccc(Nc2ccccc2C(=O)O)c1C [MEFENAMIC ACID]	10.9 µM	> 40 µM	> 2	40 µM	–
OC(c1cc(C(F)(F)F)nc2c(C(F)(F)F)cccc12)C1CCCCN1 (configuration not stated) [MEFLOQUINE]	4 µM	–	–	6 µM	CC50 (in vitro [2]; svg-a): 16.1 µM; IC50 (JC polyomavirus [4]): 5 µM; IC50 (JC polyomavirus [1]): 3.9 µM; IC50 (JC polyomavirus [5]): 4 µM; IC50 (JC polyomavirus [6]): 4 µM; logP [7]: 2.47; selectivity ratio (in vitro [3]; svg-a): > 2
Clc1ccc(COC(Cn2ccnc2)c2ccc(Cl)cc2Cl)c(Cl)c1 (configuration not stated) [MICONAZOLE NITRATE]	–	–	–	–	CC50 (in vitro [2]; svg-a): 22.9 µM
CCC(=O)Nc1ccc(Cl)c(Cl)c1 [PROPANIL]	7.8 µM	> 40 µM	> 2	–	–
Cc1c(Cl)cccc1Nc1ccccc1C(=O)O [TOLFENAMIC ACID]	15 µM	–	> 3	–	–
O=c1c2ccccc2oc2ccccc12 [XANTHONE]	16.8 µM	> 40 µM	> 2	–	–
